# Legend:
# Assay type in all cases: functional
# Staphylococcus aureus [1] = experiment: Antimicrobial activity against multidrug-resistant Staphylococcus aureus H.C. 21141 isolate after 20 hrs by twofold serial dilution technique; details: H.C. 21141, 20 h
# Method in brief: (§1)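 Twofold serial dilution MIC in agar plates against Gram-positive strains and multidrug-resistant clinical isolates. Inoculum applied was 10⁵ CFU/plate. Plates with culture medium plus DMSO served as negative control. MIC was read after incubation at 35 °C for 20 h.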
# Enterococcus faecalis [2] = experiment: Antimicrobial activity against Enterococcus faecalis UFPEDA 138 after 20 hrs by twofold serial dilution technique; details: UFPEDA 138, 20 h
# Method in brief: (§2)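 MIC was determined by twofold serial dilution. Bacteria were tested in plates at 10⁵ CFU/plate and read after 20 h. C. albicans was tested in tubes at 10³ CFU/tube and read after 48 h. All incubations were at 35 °C. Medium plus DMSO served as the negative control.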
# NCI-H292 [3] = experiment: Cytotoxicity against human NCI-H292 cells at 2.5 ug/mL after 72 hrs by MTT assay; details: NCI-H292, 72 h, read-out: GI
# Method in brief: (§3)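 MTT antiproliferative assay. Cells were diluted to 10⁵ cells/mL in 96-well plates and preincubated for 24 h at 37 °C in humid 5% CO₂. Compounds or vincristine (reference) were then added. Formazan was dissolved and OD read at 540 nm, compared with medium-only control cells. Run in triplicate.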
# Enterococcus faecalis [4] = experiment: Antimicrobial activity against multidrug-resistant Enterococcus faecalis H.C. 21752 isolate after 20 hrs by twofold serial dilution technique; details: H.C. 21752, 20 h; method in brief: as §1
# Enterococcus faecalis [5] = experiment: Antimicrobial activity against Enterococcus faecalis UFPEDA 138 at 300 ug/disk after 24 hrs by disk diffusion method; details: UFPEDA 138, 24 h, read-out: IZ
# Method in brief: (§4)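 Preliminary screen by disk diffusion. Paper disks (6 mm) holding 300 µg of compound were placed on agar plates inoculated with a standardized microbial suspension. DMSO-only disks served as negative controls. A mean inhibition zone below 7 mm was scored as no sensitivity. Values are means, n = 3.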
# Staphylococcus aureus [6] = experiment: Antimicrobial activity against multidrug-resistant Staphylococcus aureus H.C. 20981 isolate after 20 hrs by twofold serial dilution technique; details: H.C. 20981, 20 h; method in brief: as §1
# Pseudomonas aeruginosa [7] = experiment: Antimicrobial activity against Pseudomonas aeruginosa UFPEDA 39 at 300 ug/disk after 24 hrs by disk diffusion method; details: UFPEDA 39, 24 h, read-out: IZ; method in brief: as §4
# Enterococcus faecalis [8] = experiment: Antimicrobial activity against multidrug-resistant Enterococcus faecalis H.C. 24708 isolate after 20 hrs by twofold serial dilution technique; details: H.C. 24708, 20 h; method in brief: as §1
# Staphylococcus aureus [9] = experiment: Antimicrobial activity against Staphylococcus aureus UFPEDA 01 after 20 hrs by twofold serial dilution technique; details: UFPEDA 01, 20 h; method in brief: as §1
# Bacillus subtilis [10] = experiment: Antimicrobial activity against Bacillus subtilis UFPEDA 16 at 300 ug/disk after 24 hrs by disk diffusion method; details: UFPEDA 16, 24 h, read-out: IZ; method in brief: as §4
# HEp-2 [11] = experiment: Cytotoxicity against human Hep2 cells at 10 ug/mL after 72 hrs by MTT assay; details: HEp-2, 72 h, read-out: GI; method in brief: as §3
# Staphylococcus aureus [12] = experiment: Antimicrobial activity against multidrug-resistant Staphylococcus aureus H.C. 20794 isolate after 20 hrs by twofold serial dilution technique; details: H.C. 20794, 20 h; method in brief: as §1
# Candida albicans [13] = experiment: Antimicrobial activity against Candida albicans UFPEDA 1007 at 300 ug/disk after 48 hrs by disk diffusion method; details: UFPEDA 1007, 48 h, read-out: IZ; method in brief: as §4
# HEp-2 [14] = experiment: Cytotoxicity against human Hep2 cells at 1.25 ug/mL after 72 hrs by MTT assay; details: HEp-2, 72 h, read-out: GI; method in brief: as §3
# Micrococcus luteus [15] = experiment: Antimicrobial activity against Micrococcus luteus UFPEDA 06 after 20 hrs by twofold serial dilution technique; details: UFPEDA 06, 20 h; method in brief: as §2
# HEp-2 [16] = experiment: Cytotoxicity against human Hep2 cells at 2.5 ug/mL after 72 hrs by MTT assay; details: HEp-2, 72 h, read-out: GI; method in brief: as §3
# [17] = test system: Mycolicibacterium smegmatis; experiment: Antimicrobial activity against Mycobacterium smegmatis UFPEDA 71 at 300 ug/disk after 24 hrs by disk diffusion method; details: UFPEDA 71, 24 h, read-out: IZ; method in brief: as §4
# Candida albicans [18] = experiment: Antimicrobial activity against Candida albicans UFPEDA 1007 after 48 hrs by twofold serial dilution technique; details: UFPEDA 1007, 48 h; method in brief: as §2
# Staphylococcus [19] = experiment: Antimicrobial activity against coagulase-negative Staphylococcus H.A.M. 278 isolate after 20 hrs by twofold serial dilution technique; details: H.A.M. 278, 20 h; method in brief: as §2
# NCI-H292 [20] = experiment: Cytotoxicity against human NCI-H292 cells at 1.25 ug/mL after 72 hrs by MTT assay; details: NCI-H292, 72 h, read-out: GI; method in brief: as §3
# Enterococcus faecalis [21] = experiment: Antimicrobial activity against multidrug-resistant Enterococcus faecalis H.C. 21944 isolate after 20 hrs by twofold serial dilution technique; details: H.C. 21944, 20 h; method in brief: as §1
# Staphylococcus [22] = experiment: Antimicrobial activity against coagulase-negative Staphylococcus H.A.M. 338 isolate after 20 hrs by twofold serial dilution technique; details: H.A.M. 338, 20 h; method in brief: as §2
# NCI-H292 [23] = experiment: Cytotoxicity against human NCI-H292 cells at 5 ug/mL after 72 hrs by MTT assay; details: NCI-H292, 72 h, read-out: GI; method in brief: as §3
# Staphylococcus aureus [24] = experiment: Antimicrobial activity against Staphylococcus aureus UFPEDA 01 at 300 ug/disk after 24 hrs by disk diffusion method; details: UFPEDA 01, 24 h, read-out: IZ; method in brief: as §4
# HEp-2 [25] = experiment: Cytotoxicity against human Hep2 cells at 5 ug/mL after 72 hrs by MTT assay; details: HEp-2, 72 h, read-out: GI; method in brief: as §3
# Staphylococcus aureus [26] = experiment: Antimicrobial activity against multidrug-resistant Staphylococcus aureus H.C. 20489 isolate after 20 hrs by twofold serial dilution technique; details: H.C. 20489, 20 h; method in brief: as §1
# Bacillus subtilis [27] = experiment: Antimicrobial activity against Bacillus subtilis UFPEDA 16 after 20 hrs by twofold serial dilution technique; details: UFPEDA 16, 20 h; method in brief: as §2
# Staphylococcus aureus [28] = experiment: Antimicrobial activity against multidrug-resistant Staphylococcus aureus H.C. 21036 isolate after 20 hrs by twofold serial dilution technique; details: H.C. 21036, 20 h; method in brief: as §1
# NCI-H292 [29] = experiment: Cytotoxicity against human NCI-H292 cells at 10 ug/mL after 72 hrs by MTT assay; details: NCI-H292, 72 h, read-out: GI; method in brief: as §3
# Escherichia coli [30] = experiment: Antimicrobial activity against Escherichia coli UFPEDA 224 at 300 ug/disk after 24 hrs by disk diffusion method; details: UFPEDA 224, 24 h, read-out: IZ; method in brief: as §4
# [31] = test system: Mycolicibacterium smegmatis; experiment: Antimicrobial activity against Mycobacterium smegmatis UFPEDA 71 after 20 hrs by twofold serial dilution technique; details: UFPEDA 71, 20 h; method in brief: as §2
# Enterococcus faecalis [32] = experiment: Antimicrobial activity against multidrug-resistant Enterococcus faecalis H.C. 24962 isolate after 20 hrs by twofold serial dilution technique; details: H.C. 24962, 20 h; method in brief: as §1
# Micrococcus luteus [33] = experiment: Antimicrobial activity against Micrococcus luteus UFPEDA 06 at 300 ug/disk after 24 hrs by disk diffusion method; details: UFPEDA 06, 24 h, read-out: IZ; method in brief: as §4
# Serratia marcescens [34] = experiment: Antimicrobial activity against Serratia marcescens UFPEDA 398 at 300 ug/disk after 24 hrs by disk diffusion method; details: UFPEDA 398, 24 h, read-out: IZ; method in brief: as §4
# Staphylococcus aureus [35] = experiment: Antimicrobial activity against multidrug-resistant Staphylococcus aureus H.C. 20905 isolate after 20 hrs by twofold serial dilution technique; details: H.C. 20905, 20 h; method in brief: as §1
# Serratia marcescens [36] = experiment: Antimicrobial activity against Serratia marcescens UFPEDA 398 at 30 ug/disk after 24 hrs by disk diffusion method; details: UFPEDA 398, 24 h, read-out: IZ
# Pseudomonas aeruginosa [37] = experiment: Antimicrobial activity against Pseudomonas aeruginosa UFPEDA 39 at 30 ug/disk after 24 hrs by disk diffusion method; details: UFPEDA 39, 24 h, read-out: IZ
# Escherichia coli [38] = experiment: Antimicrobial activity against Escherichia coli UFPEDA 224 at 30 ug/disk after 24 hrs by disk diffusion method; details: UFPEDA 224, 24 h, read-out: IZ
# [39] = test system: Mycolicibacterium smegmatis; experiment: Antimicrobial activity against Mycobacterium smegmatis UFPEDA 71 at 30 ug/disk after 24 hrs by disk diffusion method; details: UFPEDA 71, 24 h, read-out: IZ
Compound,MIC (Staphylococcus aureus [1]) [µg/mL],MIC (Enterococcus faecalis [2]) [µg/mL],inhibition of growth at 2.5 µg/mL (NCI-H292 [3]) [%],MIC (Enterococcus faecalis [4]) [µg/mL],zone of inhibition at 300 µg/disc (Enterococcus faecalis [5]) [mm],MIC (Staphylococcus aureus [6]) [µg/mL],zone of inhibition at 300 µg/disc (Pseudomonas aeruginosa [7]) [mm],MIC (Enterococcus faecalis [8]) [µg/mL],MIC (Staphylococcus aureus [9]) [µg/mL],zone of inhibition at 300 µg/disc (Bacillus subtilis [10]) [mm],inhibition of growth at 10 µg/mL (HEp-2 [11]) [%],MIC (Staphylococcus aureus [12]) [µg/mL],zone of inhibition at 300 µg/disc (Candida albicans [13]) [mm],inhibition of growth at 1.25 µg/mL (HEp-2 [14]) [%],MIC (Micrococcus luteus [15]) [µg/mL],inhibition of growth at 2.5 µg/mL (HEp-2 [16]) [%],zone of inhibition at 300 µg/disc [17] [mm],MIC (Candida albicans [18]) [µg/mL],MIC (Staphylococcus [19]) [µg/mL],inhibition of growth at 1.25 µg/mL (NCI-H292 [20]) [%],further results
O=C1NC(=S)/C(=C/c2ccc(Br)cc2)S1,4,16,1.19,8,17,4,< 7,8,4,18,18.2,2,15,-3.16,8,-0.36,17,32,4,1.1,MIC (Enterococcus faecalis [21]): 8 µg/mL; MIC (Staphylococcus [22]): 4 µg/mL; inhibition of growth at 5 µg/mL (NCI-H292 [23]): 16.6%; zone of inhibition at 300 µg/disc (Staphylococcus aureus [24]): 23 mm; inhibition of growth at 5 µg/mL (HEp-2 [25]): 15.4%; MIC (Staphylococcus aureus [26]): 4 µg/mL; MIC (Bacillus subtilis [27]): 2 µg/mL; MIC (Staphylococcus aureus [28]): 4 µg/mL; inhibition of growth at 10 µg/mL (NCI-H292 [29]): 36.5%; zone of inhibition at 300 µg/disc (Escherichia coli [30]): < 7 mm; MIC [31]: 4 µg/mL; MIC (Enterococcus faecalis [32]): 8 µg/mL; zone of inhibition at 300 µg/disc (Micrococcus luteus [33]): 21 mm; zone of inhibition at 300 µg/disc (Serratia marcescens [34]): < 7 mm; MIC (Staphylococcus aureus [35]): 4 µg/mL
NC[C@H]1O[C@H](O[C@H]2[C@H](O)[C@@H](O[C@H]3O[C@H](CO)[C@@H](O)[C@H](N)[C@H]3O)[C@H](N)C[C@@H]2N)[C@H](O)[C@@H](O)[C@@H]1O [KANAMYCIN],–,–,–,–,–,–,–,–,–,–,–,–,–,–,–,–,–,–,–,–,zone of inhibition at 30 µg/disc (Serratia marcescens [36]): 45 mm; zone of inhibition at 30 µg/disc (Pseudomonas aeruginosa [37]): 20 mm; zone of inhibition at 30 µg/disc (Escherichia coli [38]): 15 mm; zone of inhibition at 30 µg/disc [39]: 40 mm
O=C1NC(=S)/C(=C/c2ccc(F)cc2)S1,32,32,17.5,32,24,4,< 7,16,4,26,30.1,2,17,-10.8,16,-4.51,25,32,32,7.32,MIC (Enterococcus faecalis [21]): 32 µg/mL; MIC (Staphylococcus [22]): 32 µg/mL; inhibition of growth at 5 µg/mL (NCI-H292 [23]): 31.6%; zone of inhibition at 300 µg/disc (Staphylococcus aureus [24]): 29 mm; inhibition of growth at 5 µg/mL (HEp-2 [25]): 20.6%; MIC (Staphylococcus aureus [26]): 2 µg/mL; MIC (Bacillus subtilis [27]): 16 µg/mL; MIC (Staphylococcus aureus [28]): 2 µg/mL; inhibition of growth at 10 µg/mL (NCI-H292 [29]): 38%; zone of inhibition at 300 µg/disc (Escherichia coli [30]): < 7 mm; MIC [31]: 16 µg/mL; MIC (Enterococcus faecalis [32]): 16 µg/mL; zone of inhibition at 300 µg/disc (Micrococcus luteus [33]): 29 mm; zone of inhibition at 300 µg/disc (Serratia marcescens [34]): < 7 mm; MIC (Staphylococcus aureus [35]): 2 µg/mL
